These results are taken from ChEMBL document CHEMBL2311498, “Sulfonylureas have antifungal activity and are potent inhibitors of Candida albicans acetohydroxyacid synthase” (J Med Chem, 2013).

Data set [1] in a line: Inhibition of Candida albicans acetohydroxyacid synthase catalytic domain expressed in Escherichia coli by colorimetric method. The essentials: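 Catalytic subunit, His6-tagged, expressed in E. coli Rosetta and purified on Ni affinity resin with FAD present. Single-point colorimetric assay in 250 mM potassium phosphate pH 6.4 with 50 mM pyruvate, 10 mM MgCl2, 1 mM ThDP and 10 μM FAD, 30 °C for 30 min. Acid decarboxylation to acetoin, creatine/α-naphthol colour read at A525. Duplicates at 10–12 inhibitor levels, Ki from nonlinear fit, tight-binding equation where needed.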

In data set [2] the test system is Candida albicans. Description: Antifungal activity against Candida albicans after 72 hrs by broth microdilution method. The data set is classed as functional.
The test system of data set [3] is Candida albicans. The data set is described as follows: Antifungal activity against Candida albicans after 24 hrs by broth microdilution assay. The data set is classed as functional. The essentials:
(§1)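 Broth microdilution in YNB supplemented with 0.5% glucose and 100 mM ammonium sulfate, with compounds serially diluted from DMSO solutions. Inoculum came from single colonies of 48 h plates suspended in water, adjusted by 530 nm turbidity to 1 × 10^6 to 5 × 10^6 CFU/mL, then diluted to about 10^4 CFU/mL. Incubated at 35 °C with visual readings at 24, 48 and 72 h. MIC50/90 is the concentration giving 50%/90% growth inhibition; MIC50 is the mean of three measurements.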

The subject of data set [4] is Saccharomyces cerevisiae. Description: Antifungal activity against Saccharomyces cerevisiae after 72 hrs by broth microdilution assay. The class given is functional. In a few lines: as §1
Data set [5] has as its system Candida albicans. The data set is described as follows: Antifungal activity against Candida albicans after 72 hrs by disk diffusion method. The class given is functional. The essentials: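 Screened by disk diffusion: 10 μL of compound in DMSO applied to a disk on plates inoculated with yeast. Plates were incubated at 35 °C, and inhibition-zone diameters were measured at 24, 48 and 72 h against a DMSO control disk.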

Data set [6] can be described thus: Toxicity in po dosed rat. The data set is classed as organism-based. Particulars: in vivo.
A short description of data set [7]: Toxicity in id dosed rabbit. Particulars: in vivo. The data set is classed as organism-based, Oryctolagus cuniculus.

SMILES strings stand for the structures. Converted amounts (≈) assume the structure as drawn. The source made the active and inactive calls. The rule behind the calls is not given here.

As to `COc1cc(Cl)nc(NC(=O)NS(=O)(=O)c2ccccc2C(=O)OCCCl)n1`, the Ki in data set [1] (read-out: Ki) worked out at 62 nM. In data set [2], this molecule came in with an MIC50 of 15 µM (≈ 6.74 µg/mL) and an MIC90 of over 25 µM.
As for `OC(Cn1cncn1)(Cn1cncn1)c1ccc(F)cc1F` [FLUCONAZOLE], in data set [3], the MIC50 is 0.93 µg/mL (≈ 3.04 µM).
As to `COc1cc(I)nc(NC(=O)NS(=O)(=O)c2ccccc2C(=O)OCCBr)n1`, in data set [1] (read-out: Ki), the Ki came out at 26 nM. For the same molecule, in data set [2], the MIC50 was 12 µM (≈ 7.02 µg/mL) and the MIC90 was over 25 µM.
As to `COc1nc(C)nc(NC(=O)NS(=O)(=O)c2ccccc2Cl)n1` [CHLORSULFURON], the MIC50 in data set [4] stood at 117 µM (≈ 41.9 µg/mL); in data set [2] it was 156 µM (≈ 55.8 µg/mL). Besides, the Ki in data set [1] (read-out: Ki) turned out to be 434 nM.
In the case of `COc1cc(Br)nc(NC(=O)NS(=O)(=O)c2ccccc2C(=O)OCCBr)n1`, in data set [1] (read-out: Ki), the inhibition constant (Ki) turned out to be 65 nM. For the same molecule, in data set [2], the MIC50 was over 25 µM and the MIC90 was over 25 µM.
As for `COC(=O)c1ccccc1S(=O)(=O)NC(=O)N(C)c1nc(C)nc(OC)n1` [TRIBENURON METHYL], the MIC50 result in data set [4] and in data set [2] was “inactive” throughout. Also, the Ki in data set [1] (read-out: Ki) was 1640 nM.
As to `COc1cc(Br)nc(NC(=O)NS(=O)(=O)c2ccccc2C(=O)OCCO[Si](C)(C)C(C)(C)C)n1`, the Ki in data set [1] (read-out: Ki) stood at 49.8 nM. Moreover, in data set [2], the MIC50 is over 25 µM and the MIC90 was over 25 µM.
Turning to `CCOc1nc(NC)nc(NC(=O)NS(=O)(=O)c2ccccc2C(=O)OC)n1` [ETHAMETSULFURON METHYL], the MIC50 result in data set [4] and in data set [2] was “inactive” throughout. For the same molecule, the inhibition constant (Ki) in data set [1] (read-out: Ki) is 656 nM.
On to `CCOc1ccccc1OS(=O)(=O)NC(=O)Nc1nc(OC)cc(OC)n1` [ETHOXYSULFURON], for which the results for the MIC50 in data set [4] and in data set [2] were 13 µM (≈ 5.18 µg/mL) and 2 µM (≈ 0.797 µg/mL), respectively. The inhibition constant (Ki) in data set [1] (read-out: Ki) is 20 nM. In addition, the “diameter of the inhibition zone (DIZ)” value in data set [5] worked out at 30 mm.
As to `COc1cc(Cl)nc(NC(=O)NS(=O)(=O)c2ccccc2C(=O)OCCO[Si](C)(C)C(C)(C)C)n1`, the inhibitory constant (Ki) result in data set [1] is “Not Active”. In data set [2], this molecule had an MIC50 of over 25 µM and an MIC90 of over 25 µM.
Take `CCOC(=O)c1ccccc1S(=O)(=O)NC(=O)Nc1nc(Cl)cc(OC)n1` [CHLORIMURON ETHYL]: the 50% lethal dose (LD50) in data set [6] was over 4000 mg/kg; in data set [7] it was over 2000 mg/kg. The results for the MIC50 in data set [4] and in data set [2] were 19.5 µM (≈ 8.09 µg/mL) and 2 µM (≈ 0.83 µg/mL), respectively. Also, the Ki in data set [1] (read-out: Ki) was 7 nM. The “diameter of the inhibition zone (DIZ)” value in data set [5] was found to be 25 mm.
In the case of `CCOC(=O)c1ccccc1S(=O)(=O)NC(=O)Nc1nc(Br)cc(OC)n1`, in data set [1] (read-out: Ki), the Ki came to 4.1 nM. In data set [2], this molecule returned an MIC50 of 0.7 µM (≈ 0.321 µg/mL) and an MIC90 of 1.56 µM (≈ 0.716 µg/mL).
As to `COc1cc(Cl)nc(NC(=O)NS(=O)(=O)c2ccccc2C(=O)OCCO)n1`, the Ki in data set [1] (read-out: Ki) worked out at 65 nM. Besides, in data set [2], the MIC50 is over 25 µM and the MIC90 was over 25 µM.
On to `COc1cc(Cl)nc(NC(=O)NS(=O)(=O)c2ccccc2C(=O)OCCI)n1`, for which the Ki in data set [1] (read-out: Ki) came out at 1200 nM. In data set [2], this molecule showed an MIC50 of over 25 µM and an MIC90 of over 25 µM.
Turning to `COC(=O)c1ccccc1S(=O)(=O)NC(=O)Nc1nc(C)cc(C)n1` [SULFOMETURON METHYL], the MIC50 in data set [4] turned out to be 19.5 µM (≈ 7.11 µg/mL). Moreover, in data set [1] (read-out: Ki), the inhibition constant Ki was 634 nM. Besides, in data set [2], the MIC50 entry is “inactive”.
With `CCOC(=O)c1cnn(C)c1S(=O)(=O)NC(=O)Nc1nc(OC)cc(OC)n1` [PYRAZOSULFURON ETHYL], the MIC50 in data set [4] is 41.7 µM (≈ 17.3 µg/mL); in data set [2], 62 µM (≈ 25.7 µg/mL). The inhibitory constant (Ki) in data set [1] (read-out: Ki) is 66 nM.
For the molecule `COc1cc(I)nc(NC(=O)NS(=O)(=O)c2ccccc2C(=O)OCCCl)n1`, the Ki in data set [1] (read-out: Ki) was determined as 13.3 nM. In data set [2], this molecule gave an MIC50 of 4 µM (≈ 2.16 µg/mL) and an MIC90 of 12.7 µM (≈ 6.87 µg/mL).
For the molecule `COC(=O)c1ccccc1S(=O)(=O)NC(=O)Nc1nc(I)cc(OC)n1`, the Ki in data set [1] (read-out: Ki) turned out to be 3.9 nM. In data set [2], this molecule came in with an MIC50 of 1 µM (≈ 0.492 µg/mL) and an MIC90 of 3.13 µM (≈ 1.54 µg/mL).
`CCOC(=O)c1ccccc1S(=O)(=O)NC(=O)Nc1nc(I)cc(OC)n1`: the Ki in data set [1] (read-out: Ki) worked out at 3.8 nM. In data set [5], the “diameter of the inhibition zone (DIZ)” value stood at 35 mm. Besides, in data set [2], the MIC50 was found to be 0.6 µM (≈ 0.304 µg/mL) and the MIC90 came to 1.56 µM (≈ 0.79 µg/mL).
With `COc1cc(I)nc(NC(=O)NS(=O)(=O)c2ccccc2C(=O)OCCO[Si](C)(C)C(C)(C)C)n1`, the inhibition constant (Ki) in data set [1] (read-out: Ki) was 13 nM. In data set [2], the MIC50 is over 25 µM and the MIC90 is over 25 µM.
Consider `COc1cc(Br)nc(NC(=O)NS(=O)(=O)c2ccccc2C(=O)OCCO)n1`, for which the Ki in data set [1] (read-out: Ki) was found to be 27 nM. In data set [2], this molecule had an MIC50 of over 25 µM and an MIC90 of over 25 µM.
For `COc1cc(I)nc(NC(=O)NS(=O)(=O)c2ccccc2C(=O)OCCO)n1`, in data set [1] (read-out: Ki), the inhibitory constant (Ki) is 15 nM. In data set [2], this molecule returned an MIC50 of over 25 µM and an MIC90 of over 25 µM.
For the molecule `COC(=O)c1ccccc1S(=O)(=O)NC(=O)Nc1nc(Br)cc(OC)n1`, the Ki in data set [1] (read-out: Ki) was found to be 3.8 nM. In data set [2], this molecule showed an MIC50 of 1 µM (≈ 0.445 µg/mL) and an MIC90 of 6.25 µM (≈ 2.78 µg/mL).
`COc1cc(Br)nc(NC(=O)NS(=O)(=O)c2ccccc2C(=O)OCCI)n1`: the inhibition constant Ki in data set [1] (read-out: Ki) was found to be 270 nM. In data set [2], the MIC50 was over 25 µM and the MIC90 is over 25 µM.
In the case of `COC(=O)c1ccccc1CS(=O)(=O)NC(=O)Nc1nc(OC)cc(OC)n1` [BENSULFURON METHYL], the MIC50 in data set [4] came out at 20.8 µM (≈ 8.54 µg/mL); in data set [2], 62 µM (≈ 25.4 µg/mL). In addition, the inhibitory constant (Ki) in data set [1] (read-out: Ki) amounted to 31 nM.
Regarding `COC(=O)c1ccccc1S(=O)(=O)NC(=O)Nc1nc(Cl)cc(OC)n1`, the Ki in data set [1] (read-out: Ki) worked out at 7.1 nM. In data set [2], this molecule registered an MIC50 of 3 µM (≈ 1.2 µg/mL) and an MIC90 of 6.25 µM (≈ 2.51 µg/mL).
Regarding `COc1cc(I)nc(NC(=O)NS(=O)(=O)c2ccccc2C(=O)OCCI)n1`, in data set [1] (read-out: Ki), the Ki is 93 nM. Further, in data set [2], the MIC50 amounted to 12 µM (≈ 7.59 µg/mL) and the MIC90 is 25 µM (≈ 15.8 µg/mL).
In the case of `COc1cc(Cl)nc(NC(=O)NS(=O)(=O)c2ccccc2C(=O)OCCBr)n1`, in data set [1] (read-out: Ki), the Ki came out at 257 nM. Also, in data set [2], the MIC50 was over 25 µM and the MIC90 is over 25 µM.
As to `COc1cc(Br)nc(NC(=O)NS(=O)(=O)c2ccccc2C(=O)OCCCl)n1`, in data set [2], the MIC50 stood at 15 µM (≈ 7.41 µg/mL) and the MIC90 is over 25 µM.
